High-throughput results: PubChem BioAssay, several laboratories
Rows were chosen to be rich in hits. Some 3.7% of all compounds tested hit in one or more screens of this group.
MC4R antag cAMP = blocks human MC4R cAMP signaling; P32245; MC4R-expressing cells, MTII-stimulated cAMP, LANCE TR-FRET; inhibition, % at 6.5 µM; hit rate 0.48% among 360,000; AID 540295;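 active = inhibition above its plate's cutoff, the mean of tested wells on that plate plus 3 SD, cut at about 29% in these data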;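 note: 0% = Melanotan II alone and 100% = Melanotan II plus saturating MCL0020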
Target sequence (P32245 whole entry, looked up): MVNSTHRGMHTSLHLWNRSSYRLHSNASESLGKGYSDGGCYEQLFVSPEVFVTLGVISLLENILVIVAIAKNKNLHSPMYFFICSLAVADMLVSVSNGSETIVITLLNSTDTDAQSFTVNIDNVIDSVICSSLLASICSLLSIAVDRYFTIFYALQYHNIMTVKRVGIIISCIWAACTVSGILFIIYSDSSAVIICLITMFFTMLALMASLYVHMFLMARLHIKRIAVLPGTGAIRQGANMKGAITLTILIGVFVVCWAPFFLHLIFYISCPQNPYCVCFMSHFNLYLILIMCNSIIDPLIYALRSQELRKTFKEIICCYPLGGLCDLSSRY
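system = U2OS cells with stable human MC4R expression | also added = Melanotan II challenge after compound preincubation | dosing = one concentration, 6.5 µM nominal | incubation = compound 30 min, challenge 1 h, detection 1 h | measured by = TR-FRET with Eu-cAMP and labeled anti-cAMP, 671 nm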
MC4R barr agon = activates human MC4R beta-arrestin recruitment. P32245. U2OS MC4R beta-arrestin complementation, luminescence; percent of melanotan II response, DMSO zero. activation, % at 8.9 µM. hit rate 0.98% among 360,000. AID 540308;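 active = activation above a per-plate cutoff, the mean activation of sample wells on that plate plus 3 SD, cut at about 8% in these data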
Exocytosis inh = lytic granule exocytosis inhibition; TALL-104 LAMP-1 surface exposure, flow cytometry; cells stimulated with thapsigargin and PMA; inhibition, % at 10 µM; hit rate 0.66% among 360,000; AID 651702;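 active = inhibition above about 55%, limit read from the data; inconclusive = no clear call, values can overlap the other calls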
Myeloid diff MLP = compounds promoting myeloid differentiation; AID 624256; ER-HoxA9 myeloid progenitors, lysozyme-GFP differentiation, flow cytometry; hit rate 1% among 360,000; calls only at 10 µM;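 active = normalized GFP-positive differentiation at or above the plate's own cutoff, the solvent-only control mean plus 3 SD; inconclusive = no clear call, values can overlap the other calls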;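 note: cells exposed to compound for four days before flow analysis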
EBI2 block = blocks human EBI2 receptor beta-arrestin signaling; P32249; EBI2 beta-arrestin recruitment, luminescence, 7a,25-OHC stimulated; inhibition, % at 5 µM; hit rate 0.81% among 360,000; AID 651636; in the data active = inhibition above about 38%;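 note: enzyme fragment complementation signal reports receptor beta-arrestin coupling in cells; 0% = agonist plus DMSO wells and 100% = wells without agonist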
Numbers without * were called inactive; i = inactive; ? = inconclusive; / = no result shown; + = active, no number.

SMILES	MC4R antag cAMP	MC4R barr agon	Exocytosis inh	Myeloid diff MLP	EBI2 block
COc1ccccc1NC(=O)CCC(=O)c1ccc(-c2ccccc2)cc1	12	2	-4	+	5
COc1ccc(CC(=O)OCC(=O)Nc2ncc(Cl)c(C)c2Cl)cc1	2	-1	6	i	-4
O=C(/C=C/c1ccc(Cl)cc1)NCc1ccncc1	-13	1	-2	i	14
CCOC(=O)CNC(=O)N1CCCC(C(=O)c2ccc3c(c2)OCO3)C1 (stereo not drawn)	9	-1	4	+	-7
CCOC(=O)c1cc(CC)sc1NC(=O)COC(=O)c1cc[n+]([O-])cc1	3	-4	-3	i	-6
Cc1cc(C)n2nc(SCCOc3ccc(F)cc3)nc2n1	6	1	3	+	-5
COc1ccc(C(=O)C(OC(=O)c2ccc(C)c(NC(C)=O)c2)c2ccccc2)cc1 (stereo not drawn)	7	2	-2	+	6
CN1CCN(CCc2cn3ncc(C#N)c3nc2-c2ccc(F)cc2)CC1	8	3	-4	i	-13
COc1ccc2c(c1)c(N=NC(N)=S)c(O)n2CC(=O)c1ccccc1	-1	12*	-11	i	-8
CCOC(=O)c1[nH]ncc1CN1CCCC(C(=O)c2ccc(C(C)(C)C)cc2)C1 (stereo not drawn)	14	1	1	i	6
O=C(Cn1[nH]c(=O)c2ccccc2c1=O)N1CCN(S(=O)(=O)c2ccc(Cl)cc2)CC1	0	-1	-9	i	6
CCOC(=O)c1c(C)[nH]c(C(=O)N2CCC(C(=O)OCC)CC2)c1C	8	-2	0	i	-4
CCOC(=O)C1(Cc2cccc(OC)c2)CCN(Cc2ccc3c(c2)OCCO3)CC1	6	-3	46	i	15
Nc1nc(Nc2cccc(F)c2)nc(NCc2ccco2)c1[N+](=O)[O-]	-19	4	0	i	14
CCOCCn1ccc2c(OCC(=O)Nc3ccc(OC)cc3OC)cccc2c1=O	-1	0	16	+	4
Cc1sc2nc(COC(=O)c3cccc(S(=O)(=O)N(C)c4ccccc4)c3)[nH]c(=O)c2c1C	10	0	-1	+	7
Cc1ccc(S(=O)(=O)N(C)C)cc1NC(=O)CSc1ncc(C(F)(F)F)cc1Cl	9	0	-3	i	7
Cc1ccc(NC(=O)c2cc(-c3ccco3)on2)cc1C	13	0	21	i	9
O=C(Nc1ccc2c(c1)OCCO2)C(CCc1ccccc1)N1CCN(c2ccc(F)cc2)CC1 (stereo not drawn)	/	/	5	i	7
COc1ccc(-c2noc(CCC(=O)Nc3cccnc3)n2)cc1	3	-1	-4	+	-2
Cc1cc(C)n(C(CC(=O)N2CCc3ccccc3C2)C(=O)O)n1 (stereo not drawn)	-5	2	-3	+	-8
CCCN(CCC)Cc1c(C(=O)N/N=C/CCc2ccccc2)nnn1-c1nonc1N	9	9.2*	8	i	6
O=C(CNC(=O)c1sc2ccccc2c1Cl)NCc1cccc(C(F)(F)F)c1	7	9.4*	-6	i	11
Cc1nnc(SCCn2c(N3CCC(C)CC3)nc3c2c(=O)[nH]c(=O)n3C)s1	-7	-1	-3	+	1
COc1ccc(C)cc1Nc1nc(-c2c[nH]c3ccccc23)cs1	13	-2	0	+	3
COc1ccc(S(=O)(=O)N2CCCCCC2)cc1NC(=O)CN(C)Cc1ccc2c(c1)OCO2	-4	-3	-3	+	25
COc1cccc(C(O)c2nc(-c3ccccc3)cs2)c1 (stereo not drawn)	-1	-1	-6	i	-2
Cc1cccc(NS(=O)(=O)c2csc(C(N)=O)c2)c1C	14	-1	-2	i	-14
COc1ccccc1CNC(=O)CN1C(=O)NC2(CCOc3ccccc32)C1=O (stereo not drawn)	2	-2	3	i	-3
COc1ccc(-c2cc(C(=O)N3CCN(c4ccccn4)CC3)c3ccccc3n2)cc1	-3	-4	-1	+	-11
